# Measured values reported in paper PMC5791907 (European journal of medicinal chemistry, 2018).
# Assays:
# HeLa cells [1] = experiment: Flow cytometric analysis of cell cycle distribution; assay type: cell-based, human; conditions: 24 h treatment, evident at 500 nM
# Procedure, shortened: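 HeLa cells (5 × 10^5) exposed to a range of test compound concentrations for 24 h, collected, and fixed in ice-cold 70% ethanol. Treated with lysis buffer containing RNase A and 0.1% Triton X-100, stained with PI, then analysed by flow cytometry. Phase distribution taken from DNA histograms. Mean ± SEM of two independent experiments.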
# HeLa cells [2] = experiment: Apoptosis assay; assay type: cell-based, human; conditions: 24 h incubation, further increased at 48 h
# [3] = system: L1210, FM3A, CEM and HeLa cell lines; experiment: Antiproliferative activity over the panel of four cancer cell lines; assay type: cell-based
# Procedure, shortened: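 Cells were seeded at 300,000–500,000 cells/mL with serial dilutions of test compound and incubated at 37 °C: 2 days for L1210 and FM3A, 3 days for CEM, and 4 days for HeLa. Cell number was counted with a Coulter counter. For each line, IC50 was the concentration that inhibited proliferation by 50%.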
# HeLa cells [4] = experiment: Mitochondrial membrane potential; assay type: cell-based, human; conditions: 100–250 nM, 6-48 h
# Procedure, shortened: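 HeLa cells treated with test compound for 6, 12, 24 or 48 h, then stained with the lipophilic cationic probe JC-1. Mitochondrial potential read by flow cytometry. Data are mean ± SEM of three independent experiments.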
# HeLa cells [5] = experiment: Western blot analysis of cell cycle checkpoint and apoptosis proteins; assay type: cell-based, human
# HeLa cells [6] = experiment: ROS production; assay type: cell-based, human; conditions: 250 nM, starting after 12–24 h
compound,measurement,setting,value
"COC(=O)c1sc(-c2ccccc2)cc1Nc1cc(OC)c(OC)c(OC)c1 [Compound 4a, Methyl 5-phenyl-3-[(3,4,5-trimethoxyphenyl)amino]thiophene-2-carboxylate]",Effect on cell cycle progression,HeLa cells [1],induced a G2/M arrest
same,Induction of apoptosis (annexin-V/PI),HeLa cells [2],induced a significant proportion of apoptotic cells
"COC(=O)c1sc(-c2cccs2)cc1Nc1cc(OC)c(OC)c(OC)c1 [Compound 4c, Methyl 4-[(3,4,5-trimethoxyphenyl)amino]-[2,2′-bithiophene]-5-carboxylate]",Effect on cell cycle progression,HeLa cells [1],induced a G2/M arrest
same,IC50,"[3]; read-out: mean IC50 value (antiproliferative activity), mean over cell lines",140 nM
same,Mitochondrial depolarization (cells with low Δψmt),HeLa cells [4],time-dependent increase in the percentage of cells with low Δψmt
same,PARP cleavage,HeLa cells [5],concentration-and time-dependent cleavage of PARP
same,cyclin B1 expression,"HeLa cells [5]; 24 h, concentration-dependent, marked reduction at 48 h",increase in cyclin B1 expression
same,cdc25c expression,"HeLa cells [5]; 24 h, even at 100 nM",marked reduction in the expression of phosphatase cdc25c
same,phosphorylated Cdk1,"HeLa cells [5]; 24 h and 48 h, 250 nM",decrease in the phosphorylated form of cyclin dependent kinase-1
same,expression of anti-apoptotic proteins Bcl-2 and Mcl-1,"HeLa cells [5]; starting after 24 h, even at 0.1 μM",decreased
same,Induction of apoptosis (annexin-V/PI),HeLa cells [2],induced a significant proportion of apoptotic cells
same,ROS production,HeLa cells [6],induced significant production of ROS
"COC(=O)c1sc(-c2ccc(C)cc2)cc1Nc1cc(OC)c(OC)c(OC)c1 [Compound 4i, Methyl 5-(p-tolyl)-3-[(3,4,5-trimethoxyphenyl)amino]thiophene-2-carboxylate]",Effect on cell cycle progression,HeLa cells [1],induced a G2/M arrest
same,Induction of apoptosis (annexin-V/PI),HeLa cells [2],induced a significant proportion of apoptotic cells
"COC(=O)c1sc(-c2cc(OC)c(OC)c(OC)c2)cc1Nc1cc(OC)c(OC)c(OC)c1 [Compound 4p, Methyl 5-(3,4,5-trimethoxyphenyl)-3-[(3,4,5-trimethoxyphenyl)amino]thiophene-2-carboxylate]",antiproliferative activity (in words),[3]; four cancer cell lines,not active
